Experimental data from ChEMBL document CHEMBL5661970 (Cancer Res, 2006).

How the values were obtained:
HUVEC = assay: Antiproliferative activity against bFGF-induced human HUVEC cells assessed as cell viability incubated for 72 hrs by WST-1 assay
MDA-MB-231 = assay: Antitumor activity against human MDA-MB-231 cells xenografted in gamma-irradiation induced RH-rnu/rnu athymic rat assessed as tumor growth inhibition at 1.0 mg/kg, po administered once daily for 2 weeks and measured on day 14 relative to control; format: functional; conditions: MDA-MB-231, light or radiation study, 336 h, read-out: TGI
In short: (§1)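 Rats were γ-irradiated with 7 Gy whole body, and 24 h later received s.c. tumor cells. Fragments (20-30 mg) from ~1,500 mm3 tumors were then implanted s.c. into irradiated athymic rats. Oral dosing at 0.2 or 1 mg/kg or vehicle ran once daily for 2 weeks from day 0. Tumors were measured with calipers twice weekly (length×width²×0.5). TGI% was taken versus vehicle on day 14 (BxPC-3: day 13), with an unpaired t test on RTV.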

LS174T = assay: Antitumor activity against human LS174T cells xenografted in gamma-irradiation induced RH-rnu/rnu athymic rat assessed as tumor growth inhibition at 0.2 mg/kg, po administered once daily for 2 weeks and measured on day 14 relative to control; format: functional; conditions: light or radiation study, 336 h, read-out: TGI; in short: as §1
NCI-H460 [1] = assay: Antitumor activity against human NCI-H460 cells xenografted in gamma-irradiation induced RH-rnu/rnu athymic rat assessed as tumor growth inhibition at 0.2 mg/kg, po administered once daily for 2 weeks and measured on day 14 relative to control; format: functional; conditions: NCI-H460, light or radiation study, 336 h, read-out: TGI; in short: as §1
NCI-H460 [2] = assay: Antitumor activity against human NCI-H460 cells xenografted in gamma-irradiation induced RH-rnu/rnu athymic rat assessed as tumor growth inhibition at 1.0 mg/kg, po administered once daily for 2 weeks and measured on day 14 relative to control; format: functional; conditions: NCI-H460, light or radiation study, 336 h, read-out: TGI; in short: as §1
OVCAR-3 = assay: Antitumor activity against human OVCAR-3 cells xenografted in gamma-irradiation induced RH-rnu/rnu athymic rat assessed as tumor growth inhibition at 0.2 mg/kg, po administered once daily for 2 weeks and measured on day 14 relative to control; format: functional; conditions: OVCAR-3, light or radiation study, 336 h, read-out: TGI; in short: as §1
SK-OV-3 = assay: Antitumor activity against human SK-OV-3 cells xenografted in gamma-irradiation induced RH-rnu/rnu athymic rat assessed as tumor growth inhibition at 0.2 mg/kg, po administered once daily for 2 weeks and measured on day 14 relative to control; format: functional; conditions: SK-OV-3, light or radiation study, 336 h, read-out: TGI
BXPC-3 = assay: Antitumor activity against human BXPC-3 cells xenografted in gamma-irradiation induced RH-rnu/rnu athymic rat assessed as tumor growth inhibition at 0.2 mg/kg, po administered once daily for 2 weeks and measured on day 13 relative to control; format: functional; conditions: BXPC-3, light or radiation study, 336 h, read-out: TGI; in short: as §1
DU-145 = assay: Antitumor activity against human DU-145 cells xenografted in gamma-irradiation induced RH-rnu/rnu athymic rat assessed as tumor growth inhibition at 1.0 mg/kg, po administered once daily for 2 weeks and measured on day 14 relative to control; format: functional; conditions: DU-145, light or radiation study, 336 h, read-out: TGI; in short: as §1
[3] = Antitumor activity against human CGL-9 cells xenografted in gamma-irradiation induced RH-rnu/rnu athymic rat assessed as tumor growth inhibition at 0.2 mg/kg, po administered once daily for 2 weeks and measured on day 14 relative to control; format: functional; conditions: CGL-9, light or radiation study, 336 h, read-out: TGI; in short: as §1
CAKI-1 = assay: Antitumor activity against human CAKI-1 cells xenografted in gamma-irradiation induced RH-rnu/rnu athymic rat assessed as tumor growth inhibition at 1.0 mg/kg, po administered once daily for 2 weeks and measured on day 14 relative to control; format: functional; conditions: CAKI-1, light or radiation study, 336 h, read-out: TGI; in short: as §1
Calu-6 [4] = assay: Antitumor activity against human Calu-6 cells xenografted in RH-rnu/rnu athymic rat assessed as decrease in capillary permeability in tumor at 0.2 mg/kg, po measured on day 13 by DCE-MRI analysis relative to control; format: functional; design: scale not given: the % may be the effect or the level left
Calu-6 [5] = assay: Antitumor activity against human Calu-6 cells xenografted in RH-rnu/rnu athymic rat assessed as increased pericyte coverage at 1 mg/kg, po administered for 14 days by immunofluorescence staining analysis relative to control; format: functional; conditions: time 14 day
In short: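 Calu-6 xenografted athymic rats were randomized at 273-275 mm3 and dosed orally for 2 weeks. Paraffin sections were double-stained with anti-CD31 and Cy3-anti-α-smooth muscle actin. Pericyte-associated endothelial cells were counted in six fields per tumor, with six tumors per group and Dunnett's test.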

[6] = AUC (0-infinity) in F344/N JcL-rnu athymic rat at 0.04 mg/kg, po measured upto 72 hrs by HPLC-MS/MS analysis; format: ADME, organism-based; conditions: in vivo
In short: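 Female athymic rats, four per group, given a single oral dose suspended in 0.5% methyl cellulose in water. Tail-vein blood was drawn at set times up to 72 h. Serum was spiked with internal standard, deproteinated with acetonitrile and analysed by HPLC-MS/MS. AUCinf came from noncompartmental analysis.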

[7] = Apparent oral clearance in F344/N JcL-rnu athymic rat at 5 mg/kg, po measured upto 72 hrs by HPLC-MS/MS analysis; format: ADME, organism-based; conditions: in vivo
In short: (§2)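 Female F344/N JcL-rnu rats, four per group, single p.o. dose suspended in 0.5% methyl cellulose. Tail-vein blood sampled at set times to 72 h. Serum spiked with internal standard, deproteinated with acetonitrile, analysed by HPLC-MS/MS. Parameters derived by noncompartmental analysis.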

[8] = Apparent oral volume of distribution in F344/N JcL-rnu athymic rat at 0.2 mg/kg, po measured upto 72 hrs by HPLC-MS/MS analysis; format: ADME, organism-based; conditions: in vivo; in short: as §2
[9] = Apparent oral volume of distribution in F344/N JcL-rnu athymic rat at 5 mg/kg, po measured upto 72 hrs by HPLC-MS/MS analysis; format: ADME, organism-based; conditions: in vivo; in short: as §2
[10] = Half life in F344/N JcL-rnu athymic rat at 5 mg/kg, po measured upto 72 hrs by HPLC-MS/MS analysis; format: ADME, organism-based; conditions: in vivo; in short: as §2
[11] = Cmax in F344/N JcL-rnu athymic rat at 1 mg/kg, po measured upto 72 hrs by HPLC-MS/MS analysis; format: ADME, organism-based; conditions: in vivo; in short: as §2
[12] = Average concentration at steady state in F344/N JcL-rnu athymic rat at 0.2 mg/kg/day, po measured upto 72 hrs by HPLC-MS/MS analysis; format: ADME, organism-based; conditions: in vivo
In short: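 Steady-state serum levels for repeated oral 0.2 mg/kg daily dosing were simulated from single-dose serum data (female F344/N JcL-rnu rats, four per group, tail-vein sampling to 72 h, HPLC-MS/MS, noncompartmental analysis), not measured directly.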

A549 [13] = assay: Antitumor activity against human A549 cells xenografted in F344/N Jcl-rnu athymic rat assessed as tumor regression at 1.0 mg/kg, po relative to control
A549 [14] = assay: Antitumor activity against human A549 cells xenografted in F344/N Jcl-rnu athymic rat assessed as reduction in number of CD31-positive cells in viable regions of tumor at 0.2 mg/kg, po administered once daily for 7 days by immunofluorescence staining analysis relative to control; conditions: time 7 day

COc1cc2nccc(Oc3ccc(NC(=O)Nc4cc(C)on4)c(Cl)c3)c2cc1OC [TIVOZANIB]
IC50 (HUVEC): > 300 nM | inhibition in vivo at 1 mg/kg (MDA-MB-231): > 100% | inhibition in vivo at 0.2 mg/kg (LS174T): 85.7% | inhibition in vivo at 0.2 mg/kg (NCI-H460 [1]): 68.8% | inhibition in vivo at 1 mg/kg (NCI-H460 [2]): 85.9% | inhibition in vivo at 0.2 mg/kg (OVCAR-3): 25% | inhibition in vivo at 0.2 mg/kg (SK-OV-3): 93.4% | inhibition in vivo at 0.2 mg/kg (BXPC-3): 60.7% | inhibition in vivo at 1 mg/kg (DU-145): > 100% | inhibition in vivo at 0.2 mg/kg [3]: 46% | inhibition in vivo at 1 mg/kg (CAKI-1): > 100% | Activity (Calu-6 [4]): 45% | Activity (Calu-6 [5]): 50.5% | AUC(0-inf) [6]: 340 ng·h/mL | CL/F [7]: 1.88 mL/min/kg | Vd/F [8]: 1.4 L/kg | Vd/F [9]: 1.29 L/kg | half-life [10]: 7.94 h | Cmax [11]: 484 ng/mL | Cave,ss [12]: 69.5 ng/mL | tumor regression % at 1 mg/kg (A549 [13]): 33% | Activity (A549 [14]): 20.7%
